Most compounds without a hit are left out; they make up all but 3.9% or so of the library.
XBP1 UPR activ – activators of adaptive arm of unfolded protein response (XBP1); CHO-XBP1 luciferase reporter, IRE1-XBP1 UPR activation, luminescence; percent of tunicamycin response, DMSO as zero; activation, % at 20 µM; 0.33% of 330,000 active;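 active = versus positive control, 20 µM dose yields 30% or more activation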
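Assay system: IRE1-XBP1 luciferase reporter CHO line. Input: 1000 cells/well. Buffer or medium: F12 with 10% serum. Doses: 20 µM, 1% DMSO. Times: overnight seeding at 37 °C, 6 h compound treatment at 37 °C. Technique: Steady-Glo luciferase glow luminescence, 10 min after reagent addition.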
Jurkat NFkB inh – lowers PMA/ionomycin-induced NF-kB signal in Jurkat cells; PMA/ionomycin-induced NF-kB luciferase reporter, luminescence; inhibition, % at 4 µM; 0.53% of 330,000 active; in the data active = inhibition above about 50%
UPR CHOP act – apoptotic UPR (CHOP) activation | activation, % at 10 µM | 0.34% of 330,000 active | CHO-CHOP luciferase reporter, luminescence; percent of tunicamycin response over DMSO baseline | AID 449763;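 active = at 10 µM dose, activation of 40% or more, normalized to positive control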
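Dosing – one dose, 10 µM in 0.5% DMSO · System – CHO-CHOP cells, stable luciferase reporter of PERK-eIF2a-CHOP signalling · Input – 500 cells/well · Control set – tunicamycin 10 µg/mL final as positive, DMSO-only wells as negative · Timing – 6 h compound treatment, 37 °C · Measure – % activation vs tunicamycin · Technique – luminescence read with Steady-Glo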
CHOP inh – CHOP inhibition in unfolded protein response | CHO-K1 CHOP-promoter luciferase, tunicamycin-induced, 15-18 h | inhibition, % at 10 µM | 3.8% of 220,000 active | AID 2732;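 active = compounds that reduced the stress-induced luciferase reporter signal by more than about 70% of percent inhibition, limit read from the data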
697 NFkB inh – inhibitors of the PMA/ionomycin-induced NF-kB reporter in 697 B cells. inhibition, % at 4 µM. 0.33% of 330,000 active. 697 B-cell NF-kB luciferase reporter, 16 h; in the data active = inhibition above about 35%
Gli-Sufu antag – Gli-Sufu pathway antagonism; inhibition, % at 5 µM; 0.74% of 340,000 active; Sufu-KO-LIGHT fibroblasts, Gli luciferase reporter luminescence;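 active = inhibition above about 55%, limit read from the data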
Hits are given with their value; . = inactive; / = no result given.

SMILES | XBP1 UPR activ | Jurkat NFkB inh | UPR CHOP act | CHOP inh | 697 NFkB inh | Gli-Sufu antag
CC(=O)N1N=C2c3ccccc3CCC2C1c1cccs1 (centres undefined) | . | . | . | . | . | .
O=C(Nc1cccc(Cl)c1)c1ccc(F)c(S(=O)(=O)N2CCN(c3ccccn3)CC2)c1 | . | . | . | 74 | . | .
Cc1sc2nc(CSc3cccc(C(F)(F)F)c3)[nH]c(=O)c2c1C | . | . | . | 73 | . | .
O=C(CSc1n[nH]c(=O)[nH]c1=O)Nc1ccc(SC(F)F)cc1 | . | . | . | / | . | .
Cc1cccc(NC(=O)N2CCC(C(=O)c3ccc(F)cc3)CC2)c1 | . | . | . | / | . | .
Cc1sc(NC(=O)CN2CCOCC2)nc1-c1ccc2c(c1)CCN2S(=O)(=O)c1ccccc1 | . | . | . | 72 | . | .
Cn1ccnc1Sc1cc(NCCCO)c([N+](=O)[O-])c2nonc12 | . | . | . | 95.9 | . | .
COc1ccc(OC)c(/C(O)=C/C(=O)C(=O)Nc2cc(C)ccc2OC)c1 | . | . | . | . | . | .
CCC1(C)Cc2ccccc2-c2nc3n(c(=O)c21)CCCCC3 (centres undefined) | . | . | . | 81.4 | . | .
O=C(NCc1ccc2c(c1)OCO2)c1ccc(CS(=O)(=O)c2ccc(Br)cc2)o1 | . | . | . | 74.1 | . | .
O=C(CN1CCCN(S(=O)(=O)c2ccc(Br)s2)CC1)Nc1ccc(Cl)cc1 | . | . | . | 72 | . | .
CCOC(=O)c1c2ccccc2[n+]([O-])n1[C@@H](C)C(N)=O | . | . | . | / | . | .
CCOC(=O)C1CCCN(C(=O)C2c3ccccc3Oc3ccccc32)C1 (centres undefined) | . | . | . | 76 | . | .
COc1cccc(CN2CCC(C(=O)Nc3ccc(-c4cccc(C)c4)cc3)CC2)c1O | . | . | . | / | . | .
COc1cc(CCC(=O)NCCc2ccc(F)cc2)cc(OC)c1OC | . | . | . | / | . | .
CC(/C=N/Nc1nc(N2CCCCC2)nc(N2CCCCC2)n1)=C\c1ccccc1 | . | . | . | 73 | . | .
O=C(NC(NC(=S)Nc1ccccc1Cl)C(Cl)(Cl)Cl)c1cccc(Cl)c1 (centres undefined) | . | . | . | 87 | . | .
CCOc1ccc(-c2cc(C(=O)N3CCN(c4ccccn4)CC3)c3ccccc3n2)cc1 | . | . | . | / | . | .
CC1=CC(=O)C(C(C)C)=CC1=NC(=O)c1ccc(C)cc1 | . | . | . | 107 | . | .
Cc1cccc(NC(=O)C2C(c3ccccc3)C2(Cl)Cl)c1 (centres undefined) | . | . | . | 74 | . | .
O=C(NN1C(=O)NC2(CCCCC2)C1=O)c1cccs1 | . | . | . | / | . | /
CC(Oc1ccccc1F)C(=O)NCCN1CCCCC1 (centres undefined) | . | . | . | 74 | . | .
COCCn1c(SCC(=O)NNC(=O)c2ccccc2)nc2ccccc21 | . | . | . | / | . | .
O=C(Nc1scc(-c2ccccc2)c1C(=O)O)c1ccco1 | . | . | . | 73 | . | .
CSc1ccc(C(=O)N2CCC(CCC(=O)NCc3ccc(F)cc3)CC2)cc1 | . | . | . | / | . | .
SMILES | XBP1 UPR activ | Jurkat NFkB inh | UPR CHOP act | CHOP inh | 697 NFkB inh | Gli-Sufu antag
CCOc1ccc(S(=O)(=O)NC(C)(C)C)cc1-c1nc2c(C(C)(C)C)nn(C)c2c(=O)[nH]1 | . | . | . | 81 | . | .
Cc1ccc(CCNC(=O)C2CCCN(S(=O)(=O)N3CC(C)CC(C)C3)C2)cc1 (centres undefined) | . | . | . | / | . | .
Cc1ccc(NC(=O)Cc2ccc(Cl)cc2)cc1S(=O)(=O)N1CCCCCC1 | . | . | . | / | . | .
CN1c2ccccc2N(C)C1(C)c1ccccc1 | / | / | / | . | / | 61
O=C(COC(=O)CCC(=O)c1cccs1)Nc1ccc(F)c(F)c1F | . | . | . | / | . | .
COC(=O)c1c(NC(=O)CC2Nc3cc(C)c(C)cc3NC2=O)sc(C)c1C (centres undefined) | . | . | . | . | . | .
O=[N+]([O-])c1c(NCCCO)cc(SCc2ccco2)c2nonc12 | . | . | . | . | . | .
CCOC(=O)c1c(NC(=S)Nc2ccc(F)cc2)sc2c1CCC2 | . | . | . | 74 | . | .
Cc1ccccc1N=Nc1ccc(O)c2ncccc12 | / | / | / | 106 | / | .
NC(=O)c1ccccc1NC(=O)c1cccc(C(=O)Nc2ccccc2C(N)=O)n1 | . | . | . | / | . | .
COC(=O)c1cc(-c2cccc(OC)c2)c2c(=O)[nH]c(=O)n(C)c2n1 | . | . | . | / | . | .
CCOc1cccc(NCc2cc3c(C(C)(C)C)nn(-c4ccccc4)c3[nH]c2=O)c1 | . | . | . | . | . | .
N#Cc1nc(Cc2cccc3ccccc23)oc1N1CCCCC1 | . | . | . | 76 | . | .
O=C(CNC(=O)c1ccccc1)NCC(O)c1ccc([N+](=O)[O-])cc1 (centres undefined) | . | . | . | / | . | .
CCc1nc2ccccc2c(C(=O)OCC(=O)N2CC(C)OC(C)C2)c1C (centres undefined) | . | . | . | / | . | .
Nc1nn(-c2ccccc2)c(N)c1N=Nc1ccccc1 | . | . | . | . | . | .
CCOC(=O)c1cc2c(ccn2C)n1Cc1cc(C)ccc1C | . | . | . | 90 | . | .
CC(C)(C)c1ccc(C(=O)NCCN2CCOCC2)cc1 | . | . | . | / | . | .
N#CC(C(=O)Nc1ccc(Cl)cc1)=C1Nc2ccccc2N1 | . | . | . | 90.1 | . | .
O=[N+]([O-])c1ccc(OCc2cccc(COc3ccc([N+](=O)[O-])cc3)n2)cc1 | . | . | . | 83 | . | .
Cc1c(CCC(=O)NCCCCCC(=O)O)c(=O)oc2c(C)c3oc4c(c3cc12)CCCC4 | . | . | . | / | . | .
CCN1CCN(c2cc(C)c3cc(NC(=O)CCC(=O)Nc4ccc(OC)c(OC)c4)ccc3n2)CC1 | . | . | . | / | . | .
CCOc1cc(/C=N/NC(=O)c2cc(C)[nH]n2)ccc1OC(=O)c1ccc([N+](=O)[O-])cc1 | . | . | . | 79 | . | /
N#C/C(=C\c1ccc(O)c(O)c1)C(=O)N1CCc2ccccc21 | . | . | 174.6 | / | . | .
N#Cc1ccccc1OCC(=O)Nc1nnc(C2CC2)s1 | . | . | . | / | . | .
N#Cc1nc(COc2ccc(Br)cc2)oc1N1CCN(Cc2ccccc2)CC1 | / | / | / | 74 | / | .
O=C(Nc1ncc(Cc2cccc(Cl)c2)s1)c1ccc([N+](=O)[O-])cc1 | . | . | . | 76 | . | .
O=S(=O)(c1cc(Cl)cc(Cl)c1)N1CCCC1c1nc2ccccc2s1 (centres undefined) | . | . | . | 70 | . | .

Screening results deposited in PubChem by several laboratories.
